Data reported in article PMC4561207 (Child's nervous system : ChNS : official journal of the …, 2015).

Test: Adverse events regardless of attribution
Format: in vivo, human
Summary of the method: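 Children with recurrent/refractory CNS tumours took oral drug once daily, continuously, in 28-day cycles. Dosing was stratified by EIACD use, with start/escalation levels 20–40 mg/m² (no EIACD) or 15–32 mg/m² (EIACD). Monitoring included weekly exam, serum chemistries, CBC and urine protein for 8 weeks, and TSH before each cycle. Events other than hypertension were graded by CTCAE v3, later v4.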

## COc1cc2c(Oc3ccc4[nH]c(C)cc4c3F)ncnc2cc1OCCCN1CCCC1 [cediranib, Cediranib]
Grade 3 AE
  Anemia, events (patients): 2(2)
  Aspartate aminotransferase increased, events (patients): 2(2)
  Blurred vision, events (patients): 1(1)
  Capillary leak syndrome, events (patients): 1(1)
  Chest wall pain, events (patients): 1(1)
  Confusion, events (patients): 1(1)
  Dehydration, events (patients): 4(4)
  Depressed level of consciousness, events (patients): 2(2)
  Diarrhea, events (patients): 3(3)
  Dysphasia, events (patients): 2(2)
  Enterocolitis, events (patients): 1(1)
  Eye disorders - Other, specify, events (patients): 1(1)
  Fatigue, events (patients): 4(4)
  Headache, events (patients): 7(5)
  Hydrocephalus, events (patients): 2(2)
  Hyperkalemia, events (patients): 1(1)
  Hypermagnesemia, events (patients): 1(1)
  Hypernatremia, events (patients): 2(1)
  Hypertension, events (patients): 10(10)
  Hypertriglyceridemia, events (patients): 1(1)
  Hypokalemia, events (patients): 3(2)
  Hyponatremia, events (patients): 5(5)
  Lipase increased, events (patients): 1(1)
  Lymphocyte count decreased, events (patients): 5(3)
  Mucositis oral, events (patients): 1(1)
  Nausea, events (patients): 3(3)
  Neutrophil count decreased, events (patients): 2(2)
  Oral pain, events (patients): 2(2)
  Palmar-plantar erythrodysesthesia syndrome, events (patients): 3(3)
  Peripheral motor neuropathy, events (patients): 2(2)
  Proteinuria, events (patients): 3(3)
  Reversible posterior leukoencephalopathy syndrome, events (patients): 1(1)
  Seizure, events (patients): 3(3)
  Vomiting, events (patients): 2(2)
  Weight loss, events (patients): 1(1)
  White blood cell decreased, events (patients): 1(1)
Grade 4 AE
  Alanine aminotransferase increased, events (patients): 1(1)
  Aspartate aminotransferase increased, events (patients): 1(1)
  Hypernatremia, events (patients): 2(1)
  Hyponatremia, events (patients): 1(1)
  Hypothyroidism, events (patients): 1(1)
  Lymphocyte count decreased, events (patients): 1(1)
  Nervous system disorders - Other, specify, events (patients): 1(1)
  Papilledema, events (patients): 1(1)
  Seizure, events (patients): 1(1)
Total AE
  Abdominal pain, events (patients): 11(11)
  Acidosis, events (patients): 7(5)
  Alanine aminotransferase increased, events (patients): 70(30)
  Alkaline phosphatase increased, events (patients): 4(3)
  Anal mucositis, events (patients): 1(1)
  Anal pain, events (patients): 1(1)
  Anemia, events (patients): 7(6)
  Anorexia, events (patients): 15(12)
  Arthralgia, events (patients): 1(1)
  Aspartate aminotransferase increased, events (patients): 45(23)
  Back pain, events (patients): 5(4)
  Blood bilirubin increased, events (patients): 18(10)
  Blurred vision, events (patients): 1(1)
  Bone pain, events (patients): 3(2)
  Capillary leak syndrome, events (patients): 1(1)
  Cardiac troponin I increased, events (patients): 1(1)
  Chest wall pain, events (patients): 2(2)
  Cholesterol high, events (patients): 1(1)
  Chronic kidney disease, events (patients): 1(1)
  Confusion, events (patients): 2(2)
  Constipation, events (patients): 9(4)
  Cough, events (patients): 5(4)
  Creatinine increased, events (patients): 5(3)
  Dehydration, events (patients): 8(7)
  Depressed level of consciousness, events (patients): 2(2)
  Depression, events (patients): 3(3)
  Diarrhea, events (patients): 63(32)
  Dizziness, events (patients): 5(3)
  Dry mouth, events (patients): 1(1)
  Dry skin, events (patients): 1(1)
  Dyspepsia, events (patients): 4(4)
  Dysphasia, events (patients): 3(3)
  Edema face, events (patients): 1(1)
  Edema limbs, events (patients): 2(2)
  Endocrine disorders - Other, specify, events (patients): 2(2)
  Enterocolitis, events (patients): 1(1)
  Epistaxis, events (patients): 6(5)
  Eye disorders - Other, specify, events (patients): 2(2)
  Fatigue, events (patients): 25(20)
  Fecal incontinence, events (patients): 2(2)
  Fever, events (patients): 3(3)
  Flushing, events (patients): 3(1)
  GGT increased, events (patients): 1(1)
  Gastritis, events (patients): 2(2)
  Gastrointestinal disorders - Other, specify, events (patients): 2(2)
  Headache, events (patients): 38(19)
  Hematuria, events (patients): 5(3)
  Hemoglobin increased, events (patients): 12(6)
  Hoarseness, events (patients): 1(1)
  Hydrocephalus, events (patients): 4(3)
  Hypercalcemia, events (patients): 6(3)
  Hyperglycemia, events (patients): 22(16)
  Hyperkalemia, events (patients): 4(4)
  Hypermagnesemia, events (patients): 15(9)
  Hypernatremia, events (patients): 16(5)
  Hypertension, events (patients): 59(38)
  Hyperthyroidism, events (patients): 2(2)
  Hypertriglyceridemia, events (patients): 1(1)
  Hypoalbuminemia, events (patients): 34(17)
  Hypocalcemia, events (patients): 26(16)
  Hypoglycemia, events (patients): 6(5)
  Hypokalemia, events (patients): 23(18)
  Hypomagnesemia, events (patients): 9(7)
  Hyponatremia, events (patients): 29(13)
  Hypophosphatemia, events (patients): 21(13)
  Hypothyroidism, events (patients): 21(15)
  Hypoxia, events (patients): 1(1)
  INR increased, events (patients): 1(1)
  Intracranial hemorrhage, events (patients): 4(4)
  Investigations - Other, specify, events (patients): 2(2)
  Joint effusion, events (patients): 1(1)
  Leukoencephalopathy, events (patients): 1(1)
  Lipase increased, events (patients): 2(1)
  Lymphocyte count decreased, events (patients): 31(13)
  Malaise, events (patients): 3(1)
  Mucositis oral, events (patients): 4(4)
  Myalgia, events (patients): 3(3)
  Nausea, events (patients): 25(16)
  Nervous system disorders - Other, specify, events (patients): 4(4)
  Neutrophil count decreased, events (patients): 23(11)
  Non-cardiac chest pain, events (patients): 3(3)
  Oral pain, events (patients): 4(4)
  Pain in extremity, events (patients): 9(7)
  Pain, events (patients): 4(4)
  Palmar-plantar erythrodysesthesia syndrome, events (patients): 17(7)
  Papilledema, events (patients): 1(1)
  Pericardial effusion, events (patients): 1(1)
  Peripheral motor neuropathy, events (patients): 4(4)
  Platelet count decreased, events (patients): 26(18)
  Pleural effusion, events (patients): 1(1)
  Proteinuria, events (patients): 40(21)
  Rash acneiform, events (patients): 2(2)
  Rash maculo-papular, events (patients): 6(5)
  Rectal pain, events (patients): 1(1)
  Renal and urinary disorders - Other, specify, events (patients): 1(1)
  Respiratory, thoracic and mediastinal disorders - Other, specify, events (patients): 2(2)
  Reversible posterior leukoencephalopathy syndrome, events (patients): 2(1)
  Seizure, events (patients): 7(6)
  Serum amylase increased, events (patients): 1(1)
  Skin and subcutaneous tissue disorders - Other, specify, events (patients): 2(2)
  Skin ulceration, events (patients): 2(2)
  Stomach pain, events (patients): 3(3)
  Urinary frequency, events (patients): 2(2)
  Urinary retention, events (patients): 3(3)
  Vascular disorders - Other, specify, events (patients): 2(2)
  Voice alteration, events (patients): 2(2)
  Vomiting, events (patients): 41(21)
  Weight loss, events (patients): 5(5)
  White blood cell decreased, events (patients): 23(14)
